Columns and labels:
[1] = system: Plasmodium berghei (NK65); assay: Antimalarial suppressive test against Plasmodium berghei in mice; type: in vivo; conditions: P. berghei; for Inhibition of parasitaemia at days after parasite inoculation (%) Fifth: day 5; for Inhibition of parasitaemia at days after parasite inoculation (%) Ninth: day 9
Method in brief: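 Oral 4-day-type suppressive test, run once. P. berghei NK65 (chloroquine-sensitive) blood stages kept at -70 °C and passaged weekly in outbred Swiss mice. Adult female mice (20 ± 2 g) received 1 × 10^5 infected erythrocytes and were randomised into groups of three 24 h later. […] Parasitaemia was read on Giemsa-stained tail-blood smears on days 5 and 9, as inhibition versus untreated mice (100%).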

[2] = system: normal monkey kidney cells (BGM); assay: Cytotoxicity MTT assay, BGM cells; type: cell-based; conditions: for BGM MLD50: BGM cells, 24 h, MTT, unit only from tested concentrations
[3] = system: human hepatocellular liver carcinoma cell line (HepG2); assay: Cytotoxicity MTT assay, HepG2 cells; type: cell-based; conditions: 24 h, unit only from tested concentrations
[4] = system: Plasmodium falciparum W2 clone (chloroquine-resistant); assay: In vitro activity against P. falciparum blood-stage parasites, anti-HRPII test; type: cell-based; conditions: classified by IC50
[5] = chloroquine 20 mg/kg, listed as chloroquine
[6] = oral 100 mg/kg for three consecutive days

CCN(CC)CCCC(C)Nc1ccnc2cc(Cl)ccc12 (stereo not shown) [Chloroquine]
Activity ([1]; chloroquine 20 mg/kg): Cure | Inhibition of parasitaemia at days after parasite inoculation (%) Fifth ([1]; chloroquine 20 mg/kg): 100% | Inhibition of parasitaemia at days after parasite inoculation (%) Ninth ([1]; chloroquine 20 mg/kg): 100% | Activity [1, 5]: clearing parasitaemia | survival of mice [1, 5]: maintaining survival of the mice

CC(C)=CCC1=C(O)C(=O)c2ccccc2C1=O [Compound 10, Lapachol]
BGM MLD50 [2]: 1,785.1 ± 888.3 µM | HepG2 MLD50 [3]: 1,491.7 ± 321.4 µM

CC(C)=CC1=C(O)C(=O)c2ccccc2C1=O [Compound 11, Nor-lapachol]
in vivo activity class ([1]; oral 100 mg/kg): inactive | Inhibition of parasitaemia at days after parasite inoculation (%) Fifth [1, 6]: 21% | Inhibition of parasitaemia at days after parasite inoculation (%) Ninth [1, 6]: 21% | BGM MLD50 [2]: 1,608.8 ± 221.8 µM | in vitro activity class against P. falciparum [4]: partially active (those with IC50 values between 5-30 µM were considered partially active) | HepG2 MLD50 [3]: 1,698.6 ± 94.8 µM

CC(C)/C=C/C1=C(O)C(=O)c2ccccc2C1=O [Compound 12, Iso-lapachol]
BGM MLD50 [2]: 1,388.9 ± 592.5 µM | difference in cytotoxicity between HepG2 and BGM cells ([2]; HepG2 versus BGM): near two-fold increase | in vitro activity class against P. falciparum [4]: partially active (those with IC50 values between 5-30 µM were considered partially active) | HepG2 MLD50 [3]: ≥ 4,127.6 µM

CC1=C(O)C(=O)c2ccccc2C1=O [Compound 13, 2-hydroxy-3-methyl-1,4-naphthoquinone]
BGM MLD50 [2]: ≥ 5,314.1 µM | HepG2 MLD50 [3]: 5,308.2 ± 8.3 µM

Reference: PMC4156448 (Memórias do Instituto Oswaldo Cruz, 2014)
